Molecules are shown by their SMILES. Active and inactive are the calls of the source. No cut-off for these calls is given here.

The subject of series [1] is HepG2. Briefly: Cytotoxicity against human HepG2 cells after 48 hrs by MTT assay. The settings on record: HepG2, 48 h. The format is functional, cell-based. (In general: Formazan colour is commonly taken as a measure of viable cells.)
The test system of series [2] is HepG2. Kind of series: Cell cycle arrest in human HepG2 cells assessed as accumulation at G0/G1 phase at 1.25 to 5 ug/ml after 24 hrs using propidium iodide by flow cytometry. The series is classed as functional, cell-based. An outline of the steps:
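HepG2 cells incubated 24 h with compound at 1.25, 2.5 and 5.0 μg/mL or left untreated (control); cell cycle distribution read by flow cytometry; significance versus untreated control given as P < 0.05 / P < 0.01.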
Background: Flow cytometry measures light scatter and fluorescence of single cells or particles in a stream.

Series [3] concerns MCF7. Kind of series: Cytotoxicity against human MCF7 cells after 48 hrs by MTT assay. The series is classed as functional, cell-based. As to conditions: MCF7, 48 h.
Series [4] concerns MCF7. Kind of series: Cytotoxicity against adriamycin-resistant human MCF7 cells after 48 hrs by MTT assay. The format is functional, cell-based. As to conditions: MCF7, 48 h.
Series [5] is described as follows: Tmax in Sprague-Dawley rat at 25 mg/kg, po as single dose. The series is classed as ADME, organism-based. The arrangement: dose 25 mg/kg, route oral. As to conditions: in vivo. An outline of the steps:
(§1)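 Adult male Sprague–Dawley rats (n = 3) received a single oral dose of 25 mg/kg. Nine blood samples were drawn over 24 h to build a plasma concentration–time curve. Parameters were derived by noncompartmental analysis and reported as mean ± deviation.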

The nature of series [6]: Cmax in Sprague-Dawley rat at 25 mg/kg, po as single dose. Also noted: dose 25 mg/kg, route oral. The series is classed as ADME, organism-based. As to conditions: in vivo. The essentials: as §1
Series [7] is described as follows: AUC (0 to t) in Sprague-Dawley rat at 25 mg/kg, po as single dose. The format is ADME, organism-based. The arrangement: dose 25 mg/kg, route oral. The settings on record: plasma. The essentials: as §1
A short description of series [8]: AUC (0 to infinity) in Sprague-Dawley rat at 25 mg/kg, po as single dose. The series is classed as ADME, organism-based. The arrangement: time infinity, dose 25 mg/kg, route oral. As to conditions: plasma. An outline of the steps:
as §1

Series [9] is described as follows: Mean residence time in Sprague-Dawley rat at 25 mg/kg, po as single dose. The series is classed as ADME, organism-based. Also noted: dose 25 mg/kg, route oral. The settings on record: in vivo. The essentials: as §1
A short description of series [10]: Half life in Sprague-Dawley rat at 25 mg/kg, po as single dose. The format is ADME, organism-based. Also noted: dose 25 mg/kg, route oral. The settings on record: in vivo. An outline of the steps: as §1

One may read the IC50 as the concentration that inhibits the measured activity by half. Low readings indicate higher potency, high ones lower potency. The compound `COc1ccccc1CN1C[C@H]2CCCN3CCC[C@@H]([C@H]23)[C@H]1CCCC(=O)O` yielded a half-inhibitory concentration (IC50) in the series with HepG2 [1] greater than 40 µM.
In turn, `Fc1ccc(C(=CCC[C@@H]2[C@H]3CCCN4CCC[C@H](CN2Cc2c5ccccc5cc5ccccc25)[C@@H]34)c2ccc(F)cc2)cc1` showed a half-maximal inhibitory concentration (IC50) with HepG2 [1] of 5.3 µM.
`CC(C)(O)CCC[C@@H]1[C@H]2CCCN3CCC[C@H](CN1Cc1c4ccccc4cc4ccccc14)[C@@H]23` yielded a concentration for half-maximal inhibition (IC50) in the series on HepG2 [1] of 2.1 µM.
The same measure, in the same setting: the same measure for `COc1cccc(CN2C[C@H]3CCCN4CCC[C@@H]([C@H]34)[C@H]2CCCC(=O)O)c1OC`: greater than 40 µM; for `COC(=O)CCC[C@@H]1[C@H]2CCCN3CCC[C@H](CN1Cc1c4ccccc4cc4ccccc14)[C@@H]23`: 4.3 µM.
Take `COC(=O)CCC[C@@H]1[C@H]2CCCN3CCC[C@H](CN1Cc1ccc4ccccc4c1)[C@@H]23`: the 50% inhibitory concentration (IC50) with HepG2 [1] was found to be 5.8 µM.
Compound `COc1cc(CN2C[C@H]3CCCN4CCC[C@@H]([C@H]34)[C@H]2CCCC(=O)O)cc(OC)c1OC` had a half-inhibitory concentration (IC50) with HepG2 [1] greater than 40 µM.
Still for that read-out and setting: next, `CCOc1ccc(CN2C[C@H]3CCCN4CCC[C@@H]([C@H]34)[C@H]2CCCCO)cc1OC`: greater than 40 µM.
On the same count and under the same terms, the same measure for `COC(=O)CCC[C@@H]1[C@H]2CCCN3CCC[C@H](CN1Cc1ccccc1OC)[C@@H]23`: 10.3 µM.
In the series with HepG2 [1], `O=C1CCC[C@@H]2[C@H]3CCCN4CCC[C@H](CN12)[C@@H]34` [SOPHORIDINE] had a concentration for half-maximal inhibition (IC50) greater than 80 µM. In addition, the result with HepG2 [2] was Active.
`COC(=O)CCC[C@@H]1[C@H]2CCCN3CCC[C@H](CN1Cc1ccc(OC)c(OC)c1)[C@@H]23`: in the series with HepG2 [1], the IC50 is greater than 40 µM.
Take `COC(=O)CCC[C@@H]1[C@H]2CCCN3CCC[C@H](CN1Cc1ccc(OC)cc1)[C@@H]23`: the IC50 in the series with HepG2 [1] was found to be 10.7 µM.
Still for that read-out and setting: next, `O=C(O)CCC[C@@H]1[C@H]2CCCN3CCC[C@H](CN1Cc1cccc4ccccc14)[C@@H]23`: greater than 40 µM; `CCC(O)(CC)CCC[C@@H]1[C@H]2CCCN3CCC[C@H](CN1Cc1c4ccccc4cc4ccccc14)[C@@H]23`: 2.7 µM.
With `COC(=O)CCC[C@@H]1[C@H]2CCCN3CCC[C@H](CN1Cc1ccc(OC)c(OC)c1Cl)[C@@H]23`, the midpoint of inhibition with HepG2 [1], the IC50, lay at 8.4 µM.
`OCCCC[C@@H]1[C@H]2CCCN3CCC[C@H](CN1Cc1cccc4ccccc14)[C@@H]23`: the 50% inhibitory concentration (IC50) with HepG2 [1] came out at 6.8 µM; in the series with MCF7 [3], 9.07 µM; in the series on MCF7 [4], 9.51 µM.
One may read the Tmax as the time from dosing to the highest level. Usually Cmax stands for the maximum level reached in the sampled fluid or tissue. The AUC(0-t) is exposure summed from dosing to a finite time, without extrapolation to infinity. Low values mean low exposure, high ones high exposure. As usually defined, the AUC(0-inf) is the area under the concentration-time curve extrapolated to infinity. As a reminder, the MRT is a mean duration of stay, worked out from the concentration-time curve. A word on the half-life: it is the time in which the quantity being followed falls by half. A high value points to slow decline. For the compound `OCCCC[C@@H]1[C@H]2CCCN3CCC[C@H](CN1Cc1c4ccccc4cc4ccccc14)[C@@H]23`, the IC50 with HepG2 [1] amounted to 3.1 µM; in the series with MCF7 [3], 5.63 µM; with MCF7 [4], 5.94 µM. Also, in the series with HepG2 [2], the outcome was Active. In addition, the Tmax in [5] amounted to 4.6 h. Also, the peak level in series [6] (Cmax) was 3.4 µM. In [7], this compound showed an AUC(0-t) of 10.3 µM·h. This compound gave an AUC(0-inf) in [8] of 10.5 µM·h. The mean residence time MRT in series [9] amounted to 5.4 h. In [10], this compound showed a half-life of 12.7 h.
`COc1cc(CN2C[C@H]3CCCN4CCC[C@@H]([C@H]34)[C@H]2CCCCO)cc(OC)c1OC` returned a 50% inhibitory concentration (IC50) in the series with HepG2 [1] greater than 40 µM.
With `O=C(O)CCC[C@@H]1[C@H]2CCCN3CCC[C@H](CN1Cc1ccc4ccccc4c1)[C@@H]23`, the IC50 in the series on HepG2 [1] was greater than 40 µM.
Regarding `COc1ccc(CN2C[C@H]3CCCN4CCC[C@@H]([C@H]34)[C@H]2CCCCO)cc1`, the IC50 in the series on HepG2 [1] is greater than 40 µM.
As for `COc1cccc(CN2C[C@H]3CCCN4CCC[C@@H]([C@H]34)[C@H]2CCCCO)c1Cl`, in the series on HepG2 [1], the IC50 stood at 23.6 µM.
Still for that read-out and setting: the same measure for `COc1ccc(CN2C[C@H]3CCCN4CCC[C@@H]([C@H]34)[C@H]2CCCCO)c(Cl)c1OC`: 15.7 µM; for `COc1ccccc1CN1C[C@H]2CCCN3CCC[C@@H]([C@H]23)[C@H]1CCCCO`: 34.6 µM; for `OCCCC[C@@H]1[C@H]2CCCN3CCC[C@H](CN1Cc1ccc4ccccc4c1)[C@@H]23`: 7.9 µM.
The same measure, in the same setting: next, `O=C(CCC[C@@H]1[C@H]2CCCN3CCC[C@H](CN1Cc1c4ccccc4cc4ccccc14)[C@@H]23)c1ccc(Cl)cc1`: 2 µM; `COC(=O)CCC[C@@H]1[C@H]2CCCN3CCC[C@H](CN1Cc1cc(OC)c(OC)c(OC)c1)[C@@H]23`: greater than 40 µM.
Still for that read-out and setting: the same measure for `CC(=O)O[C@H]1C(=O)[C@@]2(C)[C@H]([C@H](OC(=O)c3ccccc3)[C@]3(O)C[C@H](OC(=O)[C@H](O)[C@@H](NC(=O)c4ccccc4)c4ccccc4)C(C)=C1C3(C)C)[C@]1(OC(C)=O)CO[C@@H]1C[C@@H]2O` [PACLITAXEL]: 15.6 µM.
Consider `COC(=O)CCC[C@@H]1[C@H]2CCCN3CCC[C@H](CN1Cc1cccc(OC)c1)[C@@H]23`, for which the IC50 in the series on HepG2 [1] was 10.7 µM.
In the series on HepG2 [1], `COC(=O)CCC[C@@H]1[C@H]2CCCN3CCC[C@H](CN1Cc1cccc4ccccc14)[C@@H]23` yielded an IC50 of 3.3 µM.

For the origin of these results see ChEMBL document CHEMBL3351636, “Synthesis and biological evaluation of sophoridinol derivatives as a novel family of potential anticancer agents” (ACS Med Chem Lett, 2014).
